Screens (PubChem)
Rows were chosen to be rich in hits. Some 10% of all compounds tested hit in one or more screens of this group.
PMI act – activators of human PMI, primary screen, biochemical, fluorescence intensity, near-Km mannose 6-phosphate | purified human PMI, coupled resazurin fluorescence, 20 min; hits give high values; 1 = vehicle control, 0 substrate-free wells | Mannose-6-phosphate isomerase (Homo sapiens), P34949 | actives 0.005% (n = 190,000) | activation factor at 20 µM;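 active = activation factor of 2 or more at 20 µM, relative to plate controls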
Target sequence (P34949 whole entry, looked up): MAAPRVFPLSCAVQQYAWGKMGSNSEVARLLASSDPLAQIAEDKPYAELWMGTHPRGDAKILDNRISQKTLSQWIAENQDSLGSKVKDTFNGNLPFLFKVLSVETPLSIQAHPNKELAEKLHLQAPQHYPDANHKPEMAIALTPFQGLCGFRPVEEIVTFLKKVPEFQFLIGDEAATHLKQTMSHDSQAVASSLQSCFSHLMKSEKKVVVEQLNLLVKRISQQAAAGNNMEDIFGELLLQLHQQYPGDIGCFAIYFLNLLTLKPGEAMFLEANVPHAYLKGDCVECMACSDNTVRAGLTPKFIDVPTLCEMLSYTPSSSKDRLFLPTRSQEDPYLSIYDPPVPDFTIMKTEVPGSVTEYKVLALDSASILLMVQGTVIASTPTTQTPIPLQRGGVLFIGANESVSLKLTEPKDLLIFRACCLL
WT yeast gro inh – growth inhibition of WT strain, primary screen, mitochondrial fusion inhibitor project, WT and mutant strains, chemical genetic | mitochondrial fusion phenotypic screen | inhibition, % at 10 µM | actives 2.1% (n = 190,000); in the data active = inhibition above about 58%; tested in S. cerevisiae
Diaph act CS – compounds boosting diaphorase resazurin reduction – biochemical, uHTS, resorufin fluorescence, counter-screen for diaphorase-coupled primary assays, primary screen; Diaphorase/resazurin coupled assay, 16 min; hits give high values; 1 = vehicle wells, 0 = NADH-free wells; activation factor at 20 µM; actives 0.005% (n = 190,000); AID 1229, 2008;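 active = diaphorase activity raised at least twofold by the compound at 20 µM; inactive = activation factor below 2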
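System – purified diaphorase enzyme from Clostridium kluyveri · Input – enzyme 0.07 U/mL final · Also added – final NADH 0.114 mM, resazurin 0.1 mM · Measured by – fluorescence of resorufin, 544 nm excitation, 590 nm emission · Timing – 16 min enzyme reaction, ambient temperature · Measure – resorufin increase flagging diaphorase activators or reducers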
PMI act hi M6P – human PMI activators, high substrate, primary screen, biochemical, fluorescence intensity, near-saturating mannose 6-phosphate. coupled PMI enzyme assay, resazurin fluorescence, 20 min; hits give high values; 1 = untreated enzyme, 0 = substrate-free blank. activation factor at 20 µM. actives 0.34% (n = 190,000);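 active = activation factor of 2 or more at 20 µM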
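Test system: human PMI in coupled enzyme assay; Input: PMI at 15 ng/mL final; Medium: HEPES buffer, pH 7.4; Schedule: 20 min incubation at room temperature; Technique: resorufin fluorescence at Ex 544/Em 590 nm; Compound: 20 µM single dose; Probe or stimulus: Near-saturating mannose-6-phosphate, 1.0 mM.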
L major viab – Leishmania major promastigote growth inhibition, primary screen | actives 9% (n = 200,000) | Leishmania major promastigotes, resazurin fluorescence viability | inhibition, % at 10 µM; in the data active = inhibition above about 50%;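 also: promastigotes grown with compound for 44 hours at 28 °C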
* marks the source's active call; other numbers are inactive results; . = no result given.

SMILES	PMI act	WT yeast gro inh	Diaph act CS	PMI act hi M6P	L major viab
Cc1cc(C)c(CSc2ncc(-c3ccc([N+](=O)[O-])cc3)[nH]2)c(C)c1	0.8	24	0.9	0.9	97*
NC(=O)/C(=N\OC(=O)c1ccco1)c1nc(-c2ccc(Br)cc2)cs1	1.1	3	1	1.1	-4
CCOC(=O)c1c(CN2CCOCC2)n(-c2ccccc2)c2cc(Br)c(O)cc12	0.9	15	0.6	1	33
S=C(Nc1ccccc1Oc1ccccc1)Nc1cccc(Cl)c1Cl	0.9	65*	1	1	14
CC(C)(C)c1ccc(NC(=O)COc2ccc(-n3ccnc3)cc2)cc1	0.8	1	1	0.8	67*
CCc1ccc(C(C)NC(=O)C2(C)CC2(Br)Br)cc1 (centres undefined)	1	5	0.9	1	54*
COc1ccc(CCN=C(N)Nc2nc(C)cc(C)n2)cc1	1	-1	1.1	1	95*
O=C1C2CCCN2C(c2ccco2)N1c1ccc(F)cc1 (centres undefined)	1.1	-9	0.9	1.1	-5
C=CCn1c(SCC(=O)Nc2ccc3c(c2)CCC3)nnc1-c1cccs1	0.8	70*	0.9	0.9	1
CN(C)S(=O)(=O)c1ccc(Cl)c(NC(=O)COC(=O)/C=C/c2ccco2)c1	1	-19	1	1.1	-11
S=C(Nc1ccccc1)Nc1ccc(OCc2ccc(Cl)cc2Cl)cc1	1	7	1	0.9	18
Cc1cc(C)c(S(=O)(=O)N2CCC(C(=O)NCc3ccc(Cl)cc3Cl)CC2)c(C)c1	0.9	75*	0.9	1	6
Cc1ccc2nc(NC(=O)COC(=O)c3ccc(Br)o3)sc2c1	0.8	48	0.9	1.2	-8
Cc1cccc(NC(=O)NCCc2c[nH]c3ccccc23)c1	1	-2	1	1	89*
CO/N=C/c1ccc(N2CCN(C(=O)c3ccc(Cl)cc3Cl)CC2)c([N+](=O)[O-])c1	0.8	8	0.8	0.8	-1
O=C(CCNc1ccc(Cc2ccncc2)cc1)c1cccc([N+](=O)[O-])c1	0.6	15	1	0.5	95*
COC(=O)[C@@]1(Cc2ccccc2)[C@H]2c3cc(C(=O)N4CCCC4)n(Cc4ccsc4Br)c3C[C@H]2CN1C(=O)c1ccccc1	0.8	48	0.7	0.8	54*
Clc1ccc(Nc2ccc(NCc3ccccc3)nn2)cc1	0.8	27	0.8	0.8	91*
COc1ccc(CN2CCCCC2c2cccnc2)c(OC)c1C (centres undefined)	1	-4	0.8	1	70*
COc1ccc(NC(=O)c2ccc(S(=O)(=O)N3CCOCC3)cc2)c(OC)c1	0.9	31	0.9	0.9	5
O=C(C(Cc1ccccc1)n1cccc1)N1CCN(c2ncccn2)CC1 (centres undefined)	0.8	-3	0.8	1	0
CCN(CC)c1ccc(/C=N/Nc2nc(C)cc(=O)[nH]2)c(O)c1	0.8	3	0.6	0.9	99*
Cc1cc(C)c(C)c(S(=O)(=O)N2CCN(CC(=O)Nc3sccc3C#N)CC2)c1C	1	-8	0.9	1	57*
COC(=O)C1=C(O)/C(=C\c2ccc(CNC(=O)C(=O)Nc3ccc(C)cc3)o2)N=C1C	1.1	76*	0.9	1	-1
Cc1ccc(S(=O)(=O)NCCC(=O)Nc2ccc(Cl)c(Cl)c2)cc1	0.8	20	0.8	0.9	12
SMILES	PMI act	WT yeast gro inh	Diaph act CS	PMI act hi M6P	L major viab
CCN(CC)C(=O)C1CCN(Cc2ccc(Br)cc2)CC1	1.1	24	1	1.1	92*
Cc1csc(NC(=O)c2c(O)c3c(n(CC(C)C)c2=O)CCCC3)n1	0.9	63*	0.9	0.9	3
CC(C)(O)C(=O)N=Nc1c(O)[nH]c2ccccc12	1.1	0	1.2	1.1	0
Nc1ccc(/C=C/C(=O)c2ccco2)cc1	0.9	-10	0.9	0.8	51*
COc1ccccc1NC(=S)N1CCC(NC(=O)NC23CC4CC(CC(C4)C2)C3)CC1	1	-4	0.9	1	97*
Cc1cc(=O)oc2cc(OCC(=O)c3ccc4c(c3)NC(=O)CO4)ccc12	1	-32	1	1	-6
Cc1ccc(NC(=O)C(OC(=O)c2ccc(O)cc2)c2ccccc2)cc1Cl (centres undefined)	1	89*	0.8	1	4
COc1ccc(NS(=O)(=O)c2cccc(NC(=O)c3ccc(S(=O)(=O)N4CCCCCC4)cc3)c2)cc1	1	13	0.8	1	97*
Cc1cccc(C)c1NC(=S)N(c1ccccc1)C(C)C	0.9	5	0.9	1.1	4
CCOC(=O)C1(CCCc2ccccc2)CCN(CC(O)CO)CC1 (centres undefined)	1	-9	1.1	1.1	23
CCNC(=O)N1CCCC(C(=O)c2ccc(OC)c(OC)c2)C1 (centres undefined)	1	-12	1	0.9	-5
CC1CN(CCCSc2ccc(Cl)cc2)CC(C)O1 (centres undefined)	0.9	25	0.9	0.9	85*
CC(C)(C)N/N=C/c1c(O)n(-c2ccc(Cl)cn2)c(=O)c2ccccc12	1.9	-4	0.9	2.5*	-8
CC(Sc1nc2ccccc2[nH]1)C(=O)Nc1ccccc1F (centres undefined)	0.8	-6	0.7	0.9	0
Cc1ccc(C)c(OCC(=O)N/N=C/c2c(C)nn(-c3ccccc3)c2Cl)c1C	1	1	0.9	0.7	-3
COc1ccc(C(=O)CC(=O)C(=O)NCCc2cccc(C)c2)cc1	1	14	1	1.1	64*
CNC(=O)c1cc2cc(OC)ccc2oc1=O	1.1	-1	0.9	1.1	-2
CCOc1ccccc1N1CCN(C(=O)Nc2cccc(Cl)c2)CC1	0.9	-20	0.9	0.9	15
Cc1cc(C)n(-c2nc(C)nc3c2cnn3-c2ccccc2)n1	0.9	65*	0.8	0.8	-2
COc1ccc(COc2ccccc2C(=O)Nc2ccccn2)cc1[N+](=O)[O-]	1.1	1	1.1	1.1	62*
O=C(Nc1ccc(C(=O)Oc2ccccc2)c(O)c1)c1ccccc1	0.9	17	0.8	1	-8
CCCSc1cc(NCCOC(=O)CCC)c([N+](=O)[O-])c2nonc12	0.6	45	0.5	0.5	2
